This is an account of results in ChEMBL document CHEMBL1143074, “Symplocamide A, a potent cytotoxin and chymotrypsin inhibitor from the marine Cyanobacterium Symploca sp” (J Nat Prod, 2008).

Assay [1] can be described thus: Inhibition of trypsin at 10 uM.
The nature of assay [2]: Inhibition of chymotrypsin at 10 uM.
A short description of assay [3]: Inhibition of chymotrypsin. An outline of the steps: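 Spectrophotometric assay: 0.0025 mg/mL chymotrypsin (0.0086 U) with 0.53 mM BTEE in 38 mM Tris-HCl pH 7.8, 53 mM CaCl2, 0.5 mM HCl and 32% MeOH at 25 °C. Inhibitor (from MeOH dilutions, final 6.25 × 10-5 to 7.5 × 10^-9 M) was equilibrated with substrate before enzyme addition. Absorbance at 256 nm was followed for 5 min, and the 0.5–1.5 min interval was analyzed.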

The source made the active and inactive calls. The rule behind the calls is not given here.

On to `CCC(=O)N[C@@H](CCC(N)=O)C(=O)N1CC(C)[C@@H]2OC(=O)[C@H]([C@@H](C)CC)NC(=O)[C@H](Cc3ccc(O)cc3)N(C)C(=O)[C@H]([C@@H](C)CC)N3C(=O)[C@H](CC[C@H]3O)NC(=O)[C@H](CC(C)C)NC(=O)[C@H]21` (stereo partly drawn), for which the result in assay [1] and in assay [2] was inactive.
For the compound `CCCC(=O)N[C@@H](Cc1ccccc1)C(=O)N[C@@H](CCC(=O)O)C(=O)N[C@@H]1C(=O)N[C@@H](CCC(=O)O)C(=O)N[C@H]2CC[C@@H](O)N(C2=O)[C@@H](C(C)C)C(=O)N(C)[C@@H](Cc2ccccc2)C(=O)N[C@@H]([C@@H](C)CC)C(=O)O[C@@H]1C`, the result in assay [1] and in assay [2] was inactive.
In general, IC50 refers to the concentration at which inhibition is half-maximal. High values mean lower potency, low ones higher potency. On to `CC(C)C[C@@H]1NC(=O)[C@@H](NC(=O)[C@@H](NC(=O)[C@@H](C)NC(=O)[C@H](CCCc2ccc(O)cc2)NC(=O)[C@H](O)CO)C(C)C)[C@@H](C)OC(=O)[C@H](C(C)C)NC(=O)[C@H](Cc2ccc(O)c(Cl)c2)N(C)C(=O)[C@H]([C@@H](C)O)N2C(=O)[C@H](CC[C@H]2O)NC1=O` [LARGAMIDE E], for which, in assay [1], the outcome was inactive. Further, the IC50 in assay [3] was determined as 10 µM.
In the case of `CC(C)[C@H](NC(=O)[C@@H](C)NC(=O)[C@H](CCCc1ccc(O)cc1)NC(=O)[C@H](O)CO)C(=O)N[C@@H]1C(=O)N[C@@H](Cc2ccc(O)cc2)C(=O)N[C@H]2CC[C@@H](O)N(C2=O)[C@@H]([C@@H](C)O)C(=O)N(C)[C@@H](Cc2ccc(O)c(Br)c2)C(=O)N[C@@H](C(C)C)C(=O)O[C@@H]1C` [LARGAMIDE F], the result in assay [1] was inactive. In assay [3], this compound showed an IC50 of 4 µM.
For `CC[C@H](C)[C@@H]1NC(=O)[C@H](Cc2ccccc2)N(C)C(=O)[C@H](C(C)C)N2C(=O)[C@H](CC[C@H]2O)NC(=O)[C@H](CC2C=CC(O)CC2)NC(=O)[C@@H](NC(=O)[C@@H](N)CCC(=O)O)[C@@H](C)OC1=O` (stereo partly drawn) [MICROPEPTIN 88A], in assay [1], the result was inactive. Moreover, in assay [3], the IC50 came to 0.4 µM.
Regarding `CCCC(=O)N[C@@H](Cc1ccccc1)C(=O)N[C@@H](CCC(=O)O)C(=O)N[C@@H]1C(=O)N[C@@H](Cc2ccc(O)cc2)C(=O)N[C@H]2CC[C@@H](O)N(C2=O)[C@@H](C(C)C)C(=O)N(C)[C@@H](Cc2ccccc2)C(=O)N[C@@H]([C@@H](C)CC)C(=O)O[C@@H]1C` [MICROPEPTIN 88C], in assay [1], the result was inactive. Also, the IC50 in assay [3] is 4.5 µM.
On to `CCCC(=O)N[C@@H](Cc1ccccc1)C(=O)N[C@@H](CCC(=O)O)C(=O)N[C@@H]1C(=O)N[C@@H](CC2C=CC(O)CC2)C(=O)N[C@H]2CC[C@@H](O)N(C2=O)[C@@H](C(C)C)C(=O)N(C)[C@@H](Cc2ccccc2)C(=O)N[C@@H]([C@@H](C)CC)C(=O)O[C@@H]1C` (stereo partly drawn) [MICROPEPTIN 88D], for which the result in assay [1] was inactive. The IC50 in assay [3] was determined as 8.96 µM.
In the case of `CCCC(=O)N[C@@H](Cc1ccccc1)C(=O)N[C@@H](CCC(=O)O)C(=O)N[C@@H]1C(=O)N[C@@H](CC(C)C)C(=O)N[C@H]2CC[C@@H](O)N(C2=O)[C@@H](C(C)C)C(=O)N(C)[C@@H](Cc2ccccc2)C(=O)N[C@@H]([C@@H](C)CC)C(=O)O[C@@H]1C` [MICROPEPTIN 88E], the result in assay [1] was inactive. The same compound yielded an IC50 in assay [3] of 4.9 µM.
Regarding `CCCC(=O)N[C@@H](Cc1ccccc1)C(=O)N[C@@H](CCC(=O)OC)C(=O)N[C@@H]1C(=O)N[C@@H](Cc2ccc(O)cc2)C(=O)N[C@H]2CC[C@@H](O)N(C2=O)[C@@H](C(C)C)C(=O)N(C)[C@@H](Cc2ccccc2)C(=O)N[C@@H]([C@@H](C)CC)C(=O)O[C@@H]1C` [MICROPEPTIN 88F], the outcome in assay [1] was inactive. In addition, the IC50 in assay [3] worked out at 3.02 µM.
With `CC[C@H](C)[C@@H]1NC(=O)[C@H](Cc2ccccc2)N(C)C(=O)[C@H](C(C)C)N2C(=O)[C@H](CC[C@H]2O)NC(=O)[C@H](Cc2ccc(O)cc2)NC(=O)[C@@H](NC(=O)[C@H](CCC(=O)O)NC(=O)[C@H](Cc2ccc(O)cc2)NC(C)=O)[C@@H](C)OC1=O` [MICROPEPTIN 88Y], in assay [1], the outcome was inactive. 1.3 µM corresponded to half-maximal inhibition in assay [3] (IC50).
`CCCCCC(=O)NCC(=O)N[C@H](C(=O)N[C@@H]1C(=O)N[C@@H](CCC(N)=O)C(=O)N[C@H]2CC[C@@H](O)N(C2=O)[C@@H](Cc2ccccc2)C(=O)N(C)[C@@H](Cc2c[nH]c3ccccc23)C(=O)N[C@@H](C(C)C)C(=O)O[C@@H]1C)[C@@H](C)O` [MICROPEPTIN 103]: the result in assay [1] was inactive. The compound further yielded an IC50 in assay [3] of 0.96 µM.
With `CCCCCC(=O)N[C@@H](CC(=O)O)C(=O)N[C@@H]1C(=O)N[C@@H](Cc2ccc(O)cc2)C(=O)N[C@H]2CC[C@@H](O)N(C2=O)[C@@H]([C@@H](C)CC)C(=O)N(C)[C@@H](Cc2ccc(O)cc2)C(=O)N[C@@H](C(C)C)C(=O)O[C@@H]1C` [MICROPEPTIN SD979], the result in assay [1] was inactive. In addition, 2.4 µM corresponded to half-maximal inhibition in assay [3] (IC50).
Taken in the same sequence, the figures for `CCCCCC(=O)N[C@@H](CC(=O)O)C(=O)N[C@@H]1C(=O)N[C@@H](Cc2ccc(O)cc2)C(=O)N[C@H]2CC[C@@H](O)N(C2=O)[C@@H]([C@@H](C)CC)C(=O)N(C)[C@@H](Cc2c[nH]c3ccccc23)C(=O)N[C@@H](C(C)C)C(=O)O[C@@H]1C` [MICROPEPTIN SD1002] were “inactive” and 3.13 µM.
Turning to `CC[C@H](C)[C@@H]1NC(=O)[C@H](Cc2ccc(O)cc2)N(C)C(=O)[C@H](CC(C)C)N2C(=O)[C@H](CC[C@H]2O)NC(=O)[C@H](CCC(N)=O)NC(=O)[C@@H](NC(=O)[C@@H](O)Cc2ccc(O)cc2)[C@@H](C)OC1=O` [MICROPEPTIN SF909], the result in assay [1] was inactive. In addition, the IC50 in assay [3] was determined as 4.4 µM.
On to `CCCCCC(=O)N[C@@H](CCC(N)=O)C(=O)N[C@@H]1C(=O)N[C@@H](Cc2ccc(O)cc2)C(=O)N[C@H]2CC[C@@H](O)N(C2=O)[C@@H](Cc2ccccc2)C(=O)N(C)[C@@H](Cc2ccc(O)cc2)C(=O)N[C@@H](C(C)C)C(=O)O[C@@H]1C` [MICROPEPTIN T1], for which the outcome in assay [1] was inactive. The compound further gave an IC50 in assay [3] of 2.85 µM.
Regarding `CCCC(=O)N[C@@H](CCC(N)=O)C(=O)N1CC(C)C2OC(=O)[C@H]([C@@H](C)CC)NC(=O)[C@H](Cc3ccc(O)cc3)N(C)C(=O)[C@H]([C@@H](C)CC)N3C(=O)C(CCC3O)NC(=O)[C@H](CC(C)C)NC(=O)[C@H]21` (stereo partly drawn) [NOSTOPEPTIN A], the outcome in assay [1] was inactive. Moreover, the midpoint of inhibition in assay [3], the IC50, lay at 1.47 µM.
As to `CC(=O)N[C@@H](CCC(N)=O)C(=O)N[C@@H]1C(=O)N[C@@H](CC(C)C)C(=O)N[C@H]2CC[C@@H](O)N(C2=O)[C@@H](Cc2ccccc2)C(=O)N(C)[C@@H](Cc2ccc(O)cc2)C(=O)N[C@@H](C(C)C)C(=O)O[C@@H]1C` [NOSTOPEPTIN BN920], the outcome in assay [1] was inactive. In assay [3], the IC50 came to 0.11 µM.
In the case of `CC[C@H](C)[C@@H]1NC(=O)[C@H](Cc2ccc(O)cc2)N(C)C(=O)[C@H](CC(C)C)N2C(=O)[C@H](CC[C@H]2O)NC(=O)[C@H](CC(C)C)NC(=O)[C@@H]2[C@@H](OC1=O)C(C)CN2C(=O)[C@H](CCC(N)=O)NC(C)=O` (stereo partly drawn) [NOSTOPEPTIN E], the outcome in assay [1] was inactive. Further, the IC50 in assay [3] worked out at 3.6 µM.
For `CC[C@H](C)[C@@H]1NC(=O)[C@H](Cc2ccc(O)cc2)N(C)C(=O)[C@H](CC(C)C)N2C(=O)[C@H](CC[C@H]2OC)NC(=O)[C@H](CC(C)C)NC(=O)[C@@H]2[C@@H](OC1=O)C(C)CN2C(=O)[C@H](CCC(N)=O)NC(C)=O` (stereo partly drawn) [NOSTOPEPTIN F], the result in assay [1] was inactive. In assay [3], this compound came in with an IC50 of 3.8 µM.
For the compound `CC[C@H](C)[C@@H]1NC(=O)[C@H](Cc2ccc(OC)cc2)N(C)C(=O)[C@H](CC(C)C)N2C(=O)[C@H](CC[C@H]2O)NC(=O)[C@H](CC(C)C)NC(=O)[C@@H]2[C@@H](OC1=O)C(C)CN2C(=O)[C@H](CCC(N)=O)NC(C)=O` (stereo partly drawn) [NOSTOPEPTIN I], the outcome in assay [1] was inactive. In assay [3], this compound yielded an IC50 of 3.5 µM.
As for `CC[C@H](C)[C@@H]1NC(=O)[C@H](Cc2ccc(OC)cc2)N(C)C(=O)[C@H](CC(C)C)N2C(=O)[C@H](CC[C@H]2OC)NC(=O)[C@H](CC(C)C)NC(=O)[C@@H]2[C@@H](OC1=O)C(C)CN2C(=O)[C@H](CCC(N)=O)NC(C)=O` (stereo partly drawn) [NOSTOPEPTIN J], the result in assay [1] was inactive. Further, in assay [3], the IC50 amounted to 3.2 µM.
The matching figures for `CC[C@@H](C)[C@@H]1NC(=O)[C@H](Cc2ccc(OC)cc2)N(C)C(=O)[C@H]([C@@H](C)CC)N2C(=O)[C@H](CC[C@H]2O)NC(=O)[C@H](CCc2ccc(O)cc2)NC(=O)[C@@H](NC(=O)[C@H](CCc2ccc(O)cc2)NC(=O)[C@@H](COS(=O)(=O)O)OC)[C@@H](C)OC1=O` [OSCILLAPEPTIN A]: “inactive” and 1.89 µM.
Taken in the same sequence, the figures for `CC[C@H](C)[C@@H]1NC(=O)[C@H](Cc2ccc(OC)cc2)N(C)C(=O)[C@H]([C@@H](C)O)N2C(=O)[C@H](CC[C@H]2O)NC(=O)[C@H](CC(C)C)NC(=O)[C@@H](NC(=O)[C@H](CCC(N)=O)NC(=O)[C@@H](NC(=O)[C@@H](O)CO)C(C)C)[C@@H](C)OC1=O` [PLANKTOPEPTIN BL1061] were “inactive” and 2.1 µM.
With `CC[C@H](C)[C@@H]1NC(=O)[C@H](Cc2ccc(OC)cc2)N(C)C(=O)[C@H]([C@@H](C)O)N2C(=O)[C@H](CC[C@H]2O)NC(=O)[C@H](CC(C)C)NC(=O)[C@@H](NC(=O)[C@H](CCC(N)=O)NC(=O)[C@H](CCc2ccc(O)cc2)NC(=O)[C@@H](O)CO)[C@@H](C)OC1=O` [PLANKTOPEPTIN BL1125], in assay [1], the result was inactive. The concentration for half-maximal inhibition (IC50) in assay [3] turned out to be 0.8 µM.
